Results published in ChEMBL document CHEMBL1255404, “Spread of OXA-48-encoding plasmid in Turkey and beyond” (2010).
Converted amounts (≈) assume the structure as drawn.

Assays:
Format in all cases: functional
[1] = system: Enterobacter cloacae; experiment: Antimicrobial activity against Enterobacter cloacae isolate 1 expressing beta-lactamase OXA-48 and SHV-5 by Etest method
[2] = system: Escherichia coli; experiment: Antimicrobial activity against Escherichia coli isolate J53 harboring pEnc2 containing beta-lactamase OXA-48 located within transposon Tn1999 by Etest method
How it was run: (§1)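 β-Lactam MICs read with Etest strips. Strains are E. coli J53 recipient and J53 transconjugants carrying OXA-48-positive plasmids recovered from clinical enterobacterial isolates.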

[3] = system: Klebsiella pneumoniae; experiment: Antimicrobial activity against Klebsiella pneumoniae isolate KpB expressing OXA-48 and CTX-M-15 by Etest method in presence of beta-lactamase inhibitor clavulanic acid
How it was run: (§2)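 MICs of β-lactams read from Etest strips. The test organisms are carbapenem-resistant, OXA-48-positive clinical Enterobacteriaceae isolates recovered from Turkey, Lebanon, Egypt, France and Belgium.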

[4] = system: Escherichia coli; experiment: Antimicrobial activity against Escherichia coli isolate J53 harboring p6A containing beta-lactamase OXA-48 located within transposon Tn1999 by Etest method; how it was run: as §1
[5] = system: Escherichia coli; experiment: Antimicrobial activity against Escherichia coli isolate J53 by Etest method; how it was run: as §1
[6] = system: Escherichia coli; experiment: Antimicrobial activity against Escherichia coli isolate A expressing beta-lactamase OXA-48 and TEM-150 by Etest method in presence of beta-lactamase inhibitor clavulanic acid; how it was run: as §2
[7] = system: Enterobacter cloacae; experiment: Antimicrobial activity against Enterobacter cloacae isolate 2 expressing beta-lactamase OXA-48 and SHV-5 by Etest method
[8] = system: Escherichia coli; experiment: Antimicrobial activity against Escherichia coli isolate J53 harboring pEnc1 containing beta-lactamase OXA-48 located within transposon Tn1999 by Etest method; how it was run: as §1
[9] = system: Escherichia coli; experiment: Antimicrobial activity against Escherichia coli isolate J53 harboring pI-2 containing beta-lactamase OXA-48 located within transposon Tn1999.2 by Etest method in presence of beta-lactamase inhibitor clavulanic acid; how it was run: as §1
[10] = system: Klebsiella pneumoniae; experiment: Antimicrobial activity against Klebsiella pneumoniae isolate KpBEL expressing beta-lactamase OXA-48 by Etest method in presence of beta-lactamase inhibitor clavulanic acid; how it was run: as §2
[11] = system: Escherichia coli; experiment: Antimicrobial activity against Escherichia coli isolate TOP10 by Etest method
How it was run: (§3)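 β-Lactam MICs read with Etest strips. Strains are E. coli TOP10 host and TOP10 transformants made with plasmid DNA extract when conjugation failed. Transformants were selected on LB agar with ticarcillin 50 μg/ml.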

[12] = system: Escherichia coli; experiment: Antimicrobial activity against Escherichia coli isolate J53 harboring pL containing beta-lactamase OXA-48 located within transposon Tn1999.2 by Etest method; how it was run: as §1
[13] = system: Klebsiella pneumoniae; experiment: Antimicrobial activity against Klebsiella pneumoniae isolate Kp11978 expressing beta-lactamase OXA-48, SHV-2a and TEM-1 by Etest method
[14] = system: Klebsiella pneumoniae; experiment: Antimicrobial activity against Klebsiella pneumoniae isolate Kp4A expressing beta-lactamase OXA-48 and CTX-M-15 by Etest method in presence of beta-lactamase inhibitor clavulanic acid; how it was run: as §2
[15] = system: Klebsiella pneumoniae; experiment: Antimicrobial activity against Klebsiella pneumoniae isolate Kp7A expressing beta-lactamase OXA-48 by Etest method; how it was run: as §2
[16] = system: Klebsiella pneumoniae; experiment: Antimicrobial activity against Klebsiella pneumoniae isolate Kp3A expressing beta-lactamase OXA-48 by Etest method in presence of beta-lactamase inhibitor clavulanic acid; how it was run: as §2
[17] = system: Klebsiella pneumoniae; experiment: Antimicrobial activity against Klebsiella pneumoniae isolate Kp3A expressing beta-lactamase OXA-48 by Etest method; how it was run: as §2
[18] = system: Klebsiella pneumoniae; experiment: Antimicrobial activity against Klebsiella pneumoniae isolate KpE expressing beta-lactamase OXA-48 and CTX-M-15 by Etest method in presence of beta-lactamase inhibitor clavulanic acid; how it was run: as §2
[19] = system: Escherichia coli; experiment: Antimicrobial activity against Escherichia coli isolate J53 harboring pCF containing beta-lactamase OXA-48 located within transposon Tn1999 by Etest method; how it was run: as §1
[20] = system: Enterobacter cloacae; experiment: Antimicrobial activity against Enterobacter cloacae isolate 2 expressing beta-lactamase OXA-48 and SHV-5 by Etest method in presence of beta-lactamase inhibitor clavulanic acid; how it was run: as §2
[21] = system: Klebsiella pneumoniae; experiment: Antimicrobial activity against Klebsiella pneumoniae isolate KpBIC expressing beta-lactamase OXA-48 by Etest method; how it was run: as §2
[22] = system: Escherichia coli; experiment: Antimicrobial activity against Escherichia coli isolate TOP10 by Etest method in presence of beta-lactamase inhibitor clavulanic acid; how it was run: as §3
[23] = system: Klebsiella pneumoniae; experiment: Antimicrobial activity against Klebsiella pneumoniae isolate Kp6A expressing beta-lactamase OXA-48 and TEM-150 by Etest method in presence of beta-lactamase inhibitor clavulanic acid; how it was run: as §2
[24] = system: Enterobacter cloacae; experiment: Antimicrobial activity against Enterobacter cloacae isolate 1 expressing beta-lactamase OXA-48 and SHV-5 by Etest method in presence of beta-lactamase inhibitor clavulanic acid; how it was run: as §2
[25] = system: Escherichia coli; experiment: Antimicrobial activity against Escherichia coli isolate J53 harboring pBb containing beta-lactamase OXA-48 located within transposon Tn1999.2 by Etest method; how it was run: as §1
[26] = system: Klebsiella pneumoniae; experiment: Antimicrobial activity against Klebsiella pneumoniae isolate KpL expressing beta-lactamase OXA-48 by Etest method
[27] = system: Escherichia coli; experiment: Antimicrobial activity against Escherichia coli isolate TOP10 harboring pBIC containing beta-lactamase OXA-48 located within transposon Tn1999.2 by Etest method; how it was run: as §3
[28] = system: Klebsiella pneumoniae; experiment: Antimicrobial activity against Klebsiella pneumoniae isolate Kp5A expressing beta-lactamase OXA-48 and SHV-5 by Etest method in presence of beta-lactamase inhibitor clavulanic acid; how it was run: as §2
[29] = system: Escherichia coli; experiment: Antimicrobial activity against Escherichia coli isolate J53 harboring pEnc1 containing beta-lactamase OXA-48 located within transposon Tn1999 by Etest method in presence of beta-lactamase inhibitor clavulanic acid; how it was run: as §1
[30] = system: Klebsiella pneumoniae; experiment: Antimicrobial activity against Klebsiella pneumoniae isolate KpI-1 expressing beta-lactamase OXA-48 and CTX-M-15 by Etest method
[31] = system: Escherichia coli; experiment: Antimicrobial activity against Escherichia coli isolate J53 harboring p4A containing beta-lactamase OXA-48 located within transposon Tn1999 by Etest method; how it was run: as §1
[32] = system: Escherichia coli; experiment: Antimicrobial activity against Escherichia coli isolate J53 harboring pBb containing beta-lactamase OXA-48 located within transposon Tn1999.2 by Etest method in presence of beta-lactamase inhibitor clavulanic acid; how it was run: as §1
[33] = system: Escherichia coli; experiment: Antimicrobial activity against Escherichia coli isolate TOP10 harboring pBIC containing beta-lactamase OXA-48 located within transposon Tn1999.2 by Etest method in presence of beta-lactamase inhibitor clavulanic acid; how it was run: as §3
[34] = system: Escherichia coli; experiment: Antimicrobial activity against Escherichia coli isolate J53 harboring p7A containing beta-lactamase OXA-48 located within transposon Tn1999 by Etest method in presence of beta-lactamase inhibitor clavulanic acid; how it was run: as §1
[35] = system: Escherichia coli; experiment: Antimicrobial activity against Escherichia coli isolate J53 harboring pA-1 containing beta-lactamase OXA-48 located within transposon Tn1999 by Etest method in presence of beta-lactamase inhibitor clavulanic acid; how it was run: as §1
[36] = system: Escherichia coli; experiment: Antimicrobial activity against Escherichia coli isolate J53 harboring pA-1 containing beta-lactamase OXA-48 located within transposon Tn1999 by Etest method; how it was run: as §1
[37] = system: Escherichia coli; experiment: Antimicrobial activity against Escherichia coli isolate J53 harboring p5A containing beta-lactamase OXA-48 located within transposon Tn1999 by Etest method in presence of beta-lactamase inhibitor clavulanic acid; how it was run: as §1
[38] = system: Providencia rettgeri; experiment: Antimicrobial activity against Providencia rettgeri isolate expressing beta-lactamase OXA-48 and TEM-101 by Etest method in presence of beta-lactamase inhibitor clavulanic acid; how it was run: as §2

Row | Compound | MIC [1] [µg/mL] | MIC [2] [µg/mL] | MIC [3] [µg/mL] | MIC [4] [µg/mL] | MIC [5] [µg/mL] | MIC [6] [µg/mL] | MIC [7] [µg/mL] | MIC [8] [µg/mL] | MIC [9] [µg/mL] | MIC [10] [µg/mL] | MIC [11] [µg/mL] | MIC [12] [µg/mL] | MIC [13] [µg/mL] | MIC [14] [µg/mL] | MIC [15] [µg/mL] | MIC [16] [µg/mL] | MIC [17] [µg/mL] | MIC [18] [µg/mL] | MIC [19] [µg/mL] | MIC [20] [µg/mL] | also measured
1 | CC1(C)S[C@@H]2[C@H](NC(=O)[C@H](C(=O)O)c3ccsc3)C(=O)N2[C@H]1C(=O)O [TICARCILLIN] | > 512 | > 512 | > 512 | > 512 | 2 (≈ 5.2 µM) | > 256 | > 512 | > 512 | > 512 | > 256 | 4 (≈ 10.4 µM) | > 256 | > 512 | > 512 | > 512 | > 512 | > 512 | > 512 | > 512 | > 512 | MIC [21]: > 512 µg/mL; MIC [22]: 4 µg/mL; MIC [23]: > 512 µg/mL; MIC [24]: > 512 µg/mL; MIC [25]: > 512 µg/mL; MIC [26]: > 256 µg/mL; MIC [27]: > 512 µg/mL; MIC [28]: > 512 µg/mL; MIC [29]: > 512 µg/mL; MIC [30]: > 512 µg/mL; MIC [31]: > 512 µg/mL; MIC [32]: > 512 µg/mL; MIC [33]: > 512 µg/mL; MIC [34]: > 512 µg/mL; MIC [35]: 128 µg/mL; MIC [36]: > 512 µg/mL; MIC [37]: > 512 µg/mL; MIC [38]: > 256 µg/mL
2 | CC1(C)S[C@@H]2[C@H](NC(=O)[C@H](N)c3ccc(O)cc3)C(=O)N2[C@H]1C(=O)O [AMOXICILLIN] | > 512 | > 512 | > 512 | > 512 | 4 (≈ 10.9 µM) | > 256 | > 512 | > 512 | > 512 | > 256 | 4 (≈ 10.9 µM) | > 256 | > 512 | > 512 | > 512 | > 512 | > 512 | > 512 | > 512 | > 512 | MIC [21]: > 512 µg/mL; MIC [22]: 4 µg/mL; MIC [23]: > 512 µg/mL; MIC [24]: > 512 µg/mL; MIC [25]: > 512 µg/mL; MIC [26]: > 256 µg/mL; MIC [27]: > 512 µg/mL; MIC [28]: > 512 µg/mL; MIC [29]: > 512 µg/mL; MIC [30]: > 512 µg/mL; MIC [31]: > 512 µg/mL; MIC [32]: > 512 µg/mL; MIC [33]: > 512 µg/mL; MIC [34]: > 512 µg/mL; MIC [35]: 128 µg/mL; MIC [36]: > 512 µg/mL; MIC [37]: > 512 µg/mL; MIC [38]: > 256 µg/mL
